hERG rescue – shields human hERG channel from block by proarrhythmic agents; Q12809; CHO-hERG, FluxOR thallium flux, dofetilide IC70 present; hit rate 0.51% among 310,000; AID 1511; activation (rescue from dofetilide block), less the hit threshold, % at 10 µM;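 active = activation above the mean of controls blocked by dofetilide plus 5 SD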;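 also: thallium influx through hERG after potassium depolarization seen as dye fluorescence rise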
KCNQ1 act – potentiates or activates the human KCNQ1 potassium channel; B-score at 10 µM; hit rate 0.35% among 310,000; AID 2648; CHO-K1 KCNQ1, thallium flux FluxOR fluorescence; active compounds read high;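 active = fluorescence ratio B-score, a plate-corrected score, at least three library SD, with initial intensity B-score within 5 SD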
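assay system = CHO-K1 cells stably expressing KCNQ1 | medium = assay buffer, equal DMSO in all wells | timing = 37 °C overnight plating, 90-min dark dye load, 20-min compound pretreatment | measured by = kinetic FluxOR thallium fluorescence, 10-s 1-Hz baseline, 110-s post-stimulus read | measure = fluorescence change relative to baseline, converted to B score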
KCNK9 inh – blocks the human KCNK9 two-pore domain potassium channel; HEK293 KCNK9, FluxOR thallium flux fluorescence; active compounds read low; Q9NPC2; hit rate 1.2% among 310,000; B-score at 10 µM; AID 488922;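 active = ratio B-score over 3 SD below the library mean, with starting fluorescence within 5 SD of its mean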;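 also: negative B-score means less thallium flux so channel inhibition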
Target sequence (Q9NPC2 whole entry, looked up, the tested form may be a part): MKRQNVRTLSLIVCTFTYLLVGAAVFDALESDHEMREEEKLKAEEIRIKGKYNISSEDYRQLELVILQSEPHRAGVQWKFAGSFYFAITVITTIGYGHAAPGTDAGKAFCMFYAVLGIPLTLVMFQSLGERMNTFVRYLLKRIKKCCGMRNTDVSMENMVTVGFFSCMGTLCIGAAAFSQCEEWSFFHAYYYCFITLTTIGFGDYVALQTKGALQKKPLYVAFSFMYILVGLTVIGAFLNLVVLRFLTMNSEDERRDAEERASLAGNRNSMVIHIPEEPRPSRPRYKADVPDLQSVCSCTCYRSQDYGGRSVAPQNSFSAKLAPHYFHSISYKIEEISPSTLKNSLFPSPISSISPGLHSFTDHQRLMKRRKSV
KCNQ1 block – human KCNQ1 channel inhibition | P51787 | CHO-K1 KCNQ1, FluxOR thallium flux fluorescence; active compounds read high | B-score at 10 µM | hit rate 1.3% among 310,000 | AID 2642;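 active = compounds whose thallium flux B-score, printed positive for inhibition, exceeds three library SD while starting fluorescence stays within three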;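 also: channel opened by potassium depolarization with thallium stimulus after 20 min compound exposure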
KCNK3 inh – human KCNK3 channel inhibition, primary screen; AID 602410; CHO-KCNK3 thallium flux, FluxOR fluorescence; active compounds read low; hit rate 0.84% among 340,000; O14649; B-score at 10 µM;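 active = B-score under library mean minus 4 SD, starting fluorescence ratio at most library mean plus 5 SD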;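 also: more negative B-score means stronger inhibition of thallium flux through KCNK3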
The depositor's hits bear a star; i = inactive; nt = no result given. Hits are enriched below; roughly 3.1% of the tested compounds scored in any of these assays.

SMILES | hERG rescue | KCNQ1 act | KCNK9 inh | KCNQ1 block | KCNK3 inh
Cc1cc(C)n(CCC(=O)N/N=C/c2ccc(Cl)c([N+](=O)[O-])c2)n1 | -12 | i | i | 7* | i
Cc1ccc(S(=O)(=O)N2CCCCC2)cc1NC(=O)c1c(-c2ccccc2)noc1C | nt | nt | nt | nt | i
CC(C)C(c1nnnn1C(C)(C)C)N1CCC(Cc2ccccc2)CC1 (stereo unspecified) | -11 | i | -7.9* | i | i
CCCCCCCCNC(=O)/C(C#N)=C/c1ccccc1[N+](=O)[O-] | -12 | i | i | 7* | i
N#CC(c1cccc(Cl)c1)c1ccc2c(C(F)(F)F)cc(C(F)(F)F)nc2n1 (stereo unspecified) | -5 | 76* | i | i | i
Cc1ccc(C2C(/C=C3/SC(=S)NC3=O)=C(c3cccs3)Oc3ccccc32)cc1 (stereo unspecified) | -7 | 8* | i | i | i
Cc1nc(SCC(=O)c2ccccc2)c(C#N)c(-c2ccco2)c1C(=O)NCc1ccco1 | -14 | i | i | 6* | i
COc1nc(Nc2ccc([N+](=O)[O-])cc2)nc(NC2CCCCC2)n1 | -7 | i | -7.1* | i | i
O=C(C1CCCCC1)N1CCCC(c2nc3c(nnn3Cc3ccccc3)c(=O)[nH]2)C1 (stereo unspecified) | -16 | i | i | i | i
CCOC(=O)c1c(/N=C/C2=C(O)CCCC2=O)sc2c1CCCC2 | 5.9* | i | i | i | i
Cc1ccc(NC(=O)C2CCN(S(=O)(=O)c3cccs3)CC2)c(O)c1 | -4 | i | i | i | i
COc1ccccc1CNCc1cccc(Oc2ccccc2)c1 | -15 | 8* | i | i | i
CC(C)c1ccc(NC2CCCN(C(=O)CCc3cnn(C)c3)C2)cc1 (stereo unspecified) | -5 | i | i | i | i
CCOC(=O)Cn1c(S(=O)(=O)Cc2ccc(Cl)cc2)nc(-c2ccccc2)c1-c1ccccc1 | -12 | i | -6.8* | i | i
COc1ccccc1NCC(=O)n1nc(C)cc1C | 6.7* | i | i | i | i
Cc1cccc(C(=O)NC(=S)NNC(=O)c2ccc(Cl)cc2)c1 | 9.1* | i | i | i | i
CN(C(=O)Nc1cccc(C(F)(F)F)c1)C1CCCCC1 | -6 | i | i | i | i
CC(C)(C)c1ccc(CN2C3=NCCCN3c3ccccc32)cc1 | -23 | i | i | 11* | i
O=C1C=C(c2cccc3c2oc2ccccc23)CCC1 | -10 | i | i | i | i
Cc1nc2scc(C)n2c(=O)c1S(=O)(=O)N1CCN(c2ccccn2)CC1 | -5 | i | i | i | i
CCOc1ccc(Nc2ccc([N+](=O)[O-])c3nonc23)cc1 | -7 | i | i | 7* | i
COc1cccc(NC(=O)c2cncs2)c1 | 5.0* | 14* | i | i | i
CC(NC(=O)CN1C(=O)NC2(CCCCC2C)C1=O)c1ccccc1 (stereo unspecified) | nt | nt | nt | nt | i
Cc1cc(C)cc(C(=O)Nc2ccc(NC(=O)Cc3ccccc3)cc2)c1 | 6.2* | i | i | i | i
COCCCNC(=O)C1Cc2cc(S(=O)(=O)N3CCCC3)ccc2N1C(C)=O (stereo unspecified) | -8 | i | i | i | i
SMILES | hERG rescue | KCNQ1 act | KCNK9 inh | KCNQ1 block | KCNK3 inh
O=C(OCCN1CCN(c2ncc(C(F)(F)F)cc2Cl)CC1)c1ccc(Cl)cc1 | -10 | i | i | i | i
S=C(NCc1ccc(Cl)cc1)Nc1ccccc1 | -7 | i | i | i | i
COc1ccc(N2CCN(C(=O)CN(C3CCCCC3)S(C)(=O)=O)CC2)cc1 | 32* | i | i | i | i
COc1ccc(CNC(=O)CCn2ccc3cc(S(=O)(=O)N4CCCC4)ccc32)cc1 | -8 | i | i | i | i
COc1ccc(NC(=O)c2cn(-c3ccccc3)nc2-c2ccncc2)cc1 | 25* | i | i | i | i
C[C@H](O)[C@@H]1C(=O)N2CCc3ccc(-c4ccccc4)cc3[C@@H]2C[C@@H]1N(C)C(=O)Nc1cc(Cl)cc(Cl)c1 | nt | nt | nt | nt | i
CCc1cc2c(=O)n(CCC(C)C)c(=S)[nH]c2s1 | 26* | 35* | i | i | i
CC(C)(/C=N/O)/[N+]([O-])=C/c1ccccc1 | -8 | i | i | 7* | i
CCCOc1ccc(-c2c(C(=O)N/N=C/c3ccccc3OCC)nnn2-c2nonc2N)cc1 | 37* | i | i | i | i
Cc1ccc(C(=O)N2CCNC(=O)C2CC(=O)Nc2ccc(F)cc2)cc1C (stereo unspecified) | -5 | i | i | i | i
O=C(Cc1cccc(NC(=O)C2CCN(C(=O)C3CCCC3)CC2)c1)Nc1cccc(C(=O)N2CCOCC2)c1 | nt | nt | nt | nt | i
CN(C)Cc1nc2ccccc2c(=O)n1Cc1nc(-c2cccc([N+](=O)[O-])c2)cs1 | -13 | i | -7.6* | i | i
COc1ccccc1CCC(=O)Nc1ccc(S(=O)(=O)Nc2cc(C)nc(C)n2)cc1 | -12 | i | i | i | i
O=C(c1cc(NC(=O)C23CC4CC(CC(C4)C2)C3)cc(NC(=O)C23CC4CC(CC(C4)C2)C3)c1)N1CCCCC1 | -7 | i | i | 10* | nt
O=C(O)C1CCN(C(=O)CSc2nc3ccccc3s2)CC1 | -8 | i | i | i | i
CCNc1ccc2noc3c2c1C(=O)c1ccccc1-3 | -30 | i | i | 6* | i
O=S(=O)(Nc1nc2ccccc2nc1Cl)c1ccc(Br)cc1 | -10 | i | i | 9* | i
CC(C)Oc1ccc(Cc2cnc(N)nc2N)cc1 | -12 | i | i | i | i
Cc1ccc(NC(=O)CCNC(=O)c2ccc(Br)cc2)cc1S(=O)(=O)N1CCCCCC1 | -14 | i | i | i | i
CC(NC(=O)NC1CCCCC1)C(c1cccs1)N1CCN(Cc2ccccc2)CC1 (stereo unspecified) | -10 | i | i | i | i
Cc1cc(NC(=O)Cc2ccccc2)nc2c1c(=O)oc1ccccc12 | -11 | i | i | i | i
CC(=O)c1ccc(OCC(=O)Nc2ccccc2C(=O)NC2CC2)cc1 | -10 | i | i | i | i
COc1ccc(N(C)S(=O)(=O)c2cccc(C(=O)OC(C(=O)Nc3cc(C)cc(C)c3)c3ccccc3)c2)cc1 (stereo unspecified) | -10 | i | i | i | i
CCS(=O)(=O)N1CCN(c2ncnc3sc(C)c(C)c23)CC1 | -2 | i | i | i | i
Cc1ccc2nc(C)c(CN3CCN(c4ccc([N+](=O)[O-])cc4Cl)CC3)n2c1 | -17 | i | i | 9* | i
Cc1ccc2c(CN(C)Cc3cccc(F)c3)cc(=O)oc2c1 | -10 | i | i | i | i

Source: PubChem BioAssay
